Values after ≈ are worked out from the molar mass of the structure shown.
What was measured:
[1] = Inhibitory activity against HIV-I mediated H9 cells fusion.; format: functional, cell-based, Human immunodeficiency virus 1
Summary of the method: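 Dye transfer fusion assay: BCECF-AM-labeled H9/HIV-1 IIIB cells co-cultured with MT-2 cells (1:10) for 2 h at 37 °C with or without compound. Fused and unfused labeled cells counted by fluorescence microscopy; percent inhibition and IC50 derived.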

[2] = Inhibitory activity against NC-1 binding to N-36/C-34 peptide complex; format: functional
Summary of the method: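 Sandwich ELISA: N-36 (2 μM) preincubated with graded compound 30 min at 37 °C, then C-34 (2 μM) added for 30 min at 37 °C. Mixture captured on wells coated with rabbit anti-N36(L6)C34 IgG (10 μg/mL), detected with mAb NC-1, biotin anti-mouse IgG, streptavidin-HRP and TMB; A450 read; IC50 via Calcusyn.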

[3] = test system: Human immunodeficiency virus 1; assay: Selectivity index was determined by CC50/IC50 for Cytopathic effect.; format: functional
Summary of the method: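 Ratio of CC50 (XTT viability in uninfected MT-2 cells) to IC50 from HIV-1 IIIB CPE protection in MT-2 cells (XTT read-out, day 6).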

[4] = test system: MT-2 cells (Homo sapiens); assay: In vitro for the cytotoxicity in MT-2 cells.
[5] = Inhibitory activity against HIV-I mediated cytopathic effect in MT-2 cells; format: functional, cell-based; conditions: Human immunodeficiency virus 1, MT2
Summary of the method: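 1×10^4 MT-2 cells infected with diluted HIV-1 IIIB in RPMI 1640 with 10% FBS, graded compound concentrations; medium changed during culture. On day 6 post-infection, XTT (1 mg/mL) added, formazan read at 450 nm after 4 h; percent CPE inhibition and IC50 calculated.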

SMILES: O=C(Nc1ccc(Cl)c(Cl)c1)O/N=C(/c1ccccc1)c1ccc(-c2ccccc2)cc1
- IC50 [1]: > 100 µg/mL
- IC50 [2]: > 100 µg/mL
- Selectivity index [3]: < 1
- CC50 [4]: 74.7 µg/mL (≈ 162 µM)
- IC50 [5]: > 100 µg/mL

SMILES: O=C(Nc1cc([N+](=O)[O-])ccc1-c1ccc([N+](=O)[O-])cc1)c1ccc([N+](=O)[O-])cc1Cl
- IC50 [1]: > 100 µg/mL
- IC50 [2]: > 100 µg/mL
- Selectivity index [3]: < 1
- CC50 [4]: 47.2 µg/mL (≈ 107 µM)
- IC50 [5]: > 100 µg/mL

SMILES: CC(Nc1ccccc1Cl)c1nc2ccccc2c(=O)n1Cc1ccccc1 (stereo not given)
- IC50 [1]: > 100 µg/mL
- IC50 [2]: > 100 µg/mL
- Selectivity index [3]: < 1
- CC50 [4]: 86.8 µg/mL (≈ 223 µM)
- IC50 [5]: > 100 µg/mL

SMILES: Cc1ccc(N(C(=O)Nc2ccccc2)C(C)c2nc(O)c3ccccc3n2)c(C)c1 (stereo not given)
- IC50 [1]: > 100 µg/mL
- IC50 [2]: > 100 µg/mL
- Selectivity index [3]: < 1
- CC50 [4]: 40.8 µg/mL (≈ 98.8 µM)
- IC50 [5]: > 100 µg/mL

SMILES: COc1ccc2c(c1)CCCC2=NOC(=O)Nc1ccccc1-c1ccccc1
- IC50 [1]: > 100 µg/mL
- IC50 [2]: > 100 µg/mL
- Selectivity index [3]: < 1
- CC50 [4]: 46.8 µg/mL (≈ 121 µM)
- IC50 [5]: > 100 µg/mL

SMILES: Cc1ccc(N(C(=O)Nc2ccc(Cl)c(Cl)c2)C(C)c2nc(O)c3ccccc3n2)c(C)c1 (stereo not given)
- IC50 [1]: > 100 µg/mL
- IC50 [2]: > 100 µg/mL
- Selectivity index [3]: < 1
- CC50 [4]: 39.2 µg/mL (≈ 81.5 µM)
- IC50 [5]: > 100 µg/mL

SMILES: O=P(CCP(c1ccccc1)c1ccccc1)(c1ccccc1)c1ccccc1
- IC50 [1]: 52.27 µg/mL (≈ 126 µM)
- IC50 [2]: > 100 µg/mL
- Selectivity index [3]: < 1
- CC50 [4]: 28.9 µg/mL (≈ 69.7 µM)
- IC50 [5]: > 100 µg/mL

SMILES: CC[C@H]1CN2CC[C@H]1C[C@@H]2[C@@H](OC(=O)c1ccccc1Cl)c1ccnc2ccc(OC)cc12
- IC50 [1]: 59.78 µg/mL (≈ 129 µM)
- IC50 [2]: > 100 µg/mL
- Selectivity index [3]: < 1
- CC50 [4]: 41.3 µg/mL (≈ 88.9 µM)
- IC50 [5]: > 100 µg/mL

SMILES: CC(c1nc2ccc(Cl)cc2c(=O)n1Cc1ccccc1)N(C(=O)c1ccc([N+](=O)[O-])cc1)c1ccc(F)cc1 (stereo not given)
- IC50 [1]: > 100 µg/mL
- IC50 [2]: > 100 µg/mL
- Selectivity index [3]: < 1
- CC50 [4]: 30.2 µg/mL (≈ 54.2 µM)
- IC50 [5]: > 100 µg/mL

SMILES: C/C(=N/OC(=O)NS(=O)(=O)c1ccc(C)cc1)c1cc2ccccc2oc1=O
- IC50 [1]: > 100 µg/mL
- IC50 [2]: > 100 µg/mL
- Selectivity index [3]: < 1
- CC50 [4]: 286 µg/mL (≈ 714 µM)
- IC50 [5]: > 100 µg/mL

SMILES: Cc1ccc(C(=O)Nc2cccc(C(=O)N/N=C/c3ccc(Br)cc3)c2)cc1
- IC50 [1]: > 100 µg/mL
- IC50 [2]: > 100 µg/mL
- Selectivity index [3]: < 1
- CC50 [4]: 24.9 µg/mL (≈ 57.1 µM)
- IC50 [5]: > 100 µg/mL

SMILES: COC(=O)c1cc(C(=O)OC)cc(N(C(=O)Nc2ccc(Cl)c(Cl)c2)C(C)c2nc3ccccc3c(=O)n2Cc2ccccc2)c1 (stereo not given)
- IC50 [1]: > 100 µg/mL
- IC50 [2]: > 100 µg/mL
- Selectivity index [3]: < 1
- CC50 [4]: 20.9 µg/mL (≈ 31.8 µM)
- IC50 [5]: > 100 µg/mL

SMILES: Cc1ccc(/N=N/c2c(S(=O)(=O)O)cc3cc(S(=O)(=O)O)cc(Nc4nc(Cl)nc(N(C)c5ccccc5)n4)c3c2O)c(S(=O)(=O)O)c1
- IC50 [1]: 21.85 µg/mL (≈ 29.7 µM)
- IC50 [2]: 3.18 µg/mL (≈ 4.32 µM)
- Selectivity index [3]: 9.43
- CC50 [4]: 290 µg/mL (≈ 394 µM)
- IC50 [5]: 30.8 µg/mL (≈ 41.8 µM)

SMILES: C=C[C@H]1CN2CC[C@H]1C[C@@H]2[C@@H](OC(=O)c1ccc(OC)cc1)c1ccnc2ccccc12
- IC50 [1]: > 100 µg/mL
- IC50 [2]: > 100 µg/mL
- Selectivity index [3]: < 1
- CC50 [4]: 74.1 µg/mL (≈ 173 µM)
- IC50 [5]: > 100 µg/mL

SMILES: Cc1ccc(N(C(=O)Nc2cccc(Cl)c2)C(C)c2nc(O)c3ccccc3n2)c(C)c1 (stereo not given)
- IC50 [1]: > 100 µg/mL
- IC50 [2]: > 100 µg/mL
- Selectivity index [3]: < 1
- CC50 [4]: 54 µg/mL (≈ 121 µM)
- IC50 [5]: > 100 µg/mL

SMILES: COc1ccc(S(=O)(=O)O)cc1/N=N/c1c(S(=O)(=O)O)cc2cc(Nc3nc(Nc4ccccc4)nc(Nc4cc(C)c(/N=N/c5cc(S(=O)(=O)O)cc6cc(S(=O)(=O)O)cc(O)c56)cc4OC)n3)ccc2c1O
- IC50 [1]: 4.95 µg/mL (≈ 4.55 µM)
- IC50 [2]: 0.73 µg/mL (≈ 0.67 µM)
- Selectivity index [3]: 35.2
- CC50 [4]: 292 µg/mL (≈ 268 µM)
- IC50 [5]: 8.29 µg/mL (≈ 7.61 µM)
